Data reported in ChEMBL document CHEMBL1131143, “Predictive models for GABAA/benzodiazepine receptor subtypes: studies of quantitative structure-activity relationships for imidazobenzodiazepines at five recombinant GABAA/benzodiazepine receptor subtypes [alphaxbeta3gamma2 (x = 1-3, 5, and 6)] via comparative molecular field analysis” (J Med Chem, 1998).

Experiments:
Assay type in all cases: protein-complex assay
[1] = biological target: GABA-A receptor; alpha-2/beta-3/gamma-2 (Homo sapiens) (UniProt P18507+P28472+P47869); experiment: Inhibition of GABA-A benzodiazepine receptor alpha-2-beta-3-gamma-2 subunits at 1 uM
[2] = biological target: T1, GABA-A receptor; alpha-5/beta-3/gamma-2 (Homo sapiens, UniProt P18507+P28472+P31644); experiment: Binding affinity for Gamma-aminobutyric acid A receptor alpha-5-beta-3-gamma-2
T1 sequence (P18507 whole entry): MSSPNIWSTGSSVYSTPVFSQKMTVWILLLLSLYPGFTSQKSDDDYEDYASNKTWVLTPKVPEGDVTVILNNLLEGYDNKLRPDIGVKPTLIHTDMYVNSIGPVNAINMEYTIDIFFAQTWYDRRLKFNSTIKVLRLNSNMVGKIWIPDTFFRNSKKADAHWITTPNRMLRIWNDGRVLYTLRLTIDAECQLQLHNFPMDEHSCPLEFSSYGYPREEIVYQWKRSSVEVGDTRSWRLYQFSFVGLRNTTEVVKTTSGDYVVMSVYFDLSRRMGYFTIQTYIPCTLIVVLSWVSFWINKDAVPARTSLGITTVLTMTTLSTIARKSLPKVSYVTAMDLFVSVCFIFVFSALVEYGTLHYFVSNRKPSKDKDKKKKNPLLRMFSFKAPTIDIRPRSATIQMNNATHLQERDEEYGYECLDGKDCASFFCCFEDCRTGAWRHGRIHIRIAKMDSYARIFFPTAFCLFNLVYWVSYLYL
T1 sequence (P28472 whole entry): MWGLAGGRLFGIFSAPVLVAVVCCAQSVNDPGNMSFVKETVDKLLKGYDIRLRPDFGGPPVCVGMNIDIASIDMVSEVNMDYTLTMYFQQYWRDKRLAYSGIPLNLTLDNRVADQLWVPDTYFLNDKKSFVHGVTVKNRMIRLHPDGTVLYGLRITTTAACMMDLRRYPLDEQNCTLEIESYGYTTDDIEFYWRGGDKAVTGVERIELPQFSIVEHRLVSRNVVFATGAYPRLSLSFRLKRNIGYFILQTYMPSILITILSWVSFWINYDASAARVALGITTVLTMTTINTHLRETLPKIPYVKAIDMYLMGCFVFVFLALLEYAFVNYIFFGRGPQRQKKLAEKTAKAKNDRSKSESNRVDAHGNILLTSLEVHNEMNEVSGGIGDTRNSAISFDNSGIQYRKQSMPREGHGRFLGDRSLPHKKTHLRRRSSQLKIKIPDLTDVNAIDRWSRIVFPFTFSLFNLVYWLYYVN
T1 sequence (P31644 whole entry): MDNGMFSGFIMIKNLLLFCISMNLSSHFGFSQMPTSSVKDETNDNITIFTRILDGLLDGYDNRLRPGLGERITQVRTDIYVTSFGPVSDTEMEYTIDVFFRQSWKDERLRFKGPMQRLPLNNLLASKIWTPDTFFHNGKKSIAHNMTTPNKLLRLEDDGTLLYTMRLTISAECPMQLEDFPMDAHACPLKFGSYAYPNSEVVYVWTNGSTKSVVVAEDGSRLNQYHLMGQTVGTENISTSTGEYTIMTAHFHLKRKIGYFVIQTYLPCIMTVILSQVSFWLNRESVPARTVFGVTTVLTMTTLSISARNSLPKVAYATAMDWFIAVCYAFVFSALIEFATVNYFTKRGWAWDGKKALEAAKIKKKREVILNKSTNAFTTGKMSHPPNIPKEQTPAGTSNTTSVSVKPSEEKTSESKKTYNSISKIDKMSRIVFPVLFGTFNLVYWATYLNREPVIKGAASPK

[3] = biological target: T2, GABA-A receptor; alpha-1/beta-3/gamma-2 (Homo sapiens) (UniProt P14867+P18507+P28472); experiment: Inhibition of GABA-A benzodiazepine receptor alpha-1-beta-3-gamma-2 subunits at 1 uM
[4] = biological target: T3, GABA-A receptor; alpha-6/beta-3/gamma-2 (Homo sapiens, UniProt P18507+P28472+Q16445); experiment: Inhibition of Gamma-aminobutyric acid A receptor alpha-6-beta-3-gamma-2 at 1 uM
T3 sequence (Q16445 whole entry, one chain of several): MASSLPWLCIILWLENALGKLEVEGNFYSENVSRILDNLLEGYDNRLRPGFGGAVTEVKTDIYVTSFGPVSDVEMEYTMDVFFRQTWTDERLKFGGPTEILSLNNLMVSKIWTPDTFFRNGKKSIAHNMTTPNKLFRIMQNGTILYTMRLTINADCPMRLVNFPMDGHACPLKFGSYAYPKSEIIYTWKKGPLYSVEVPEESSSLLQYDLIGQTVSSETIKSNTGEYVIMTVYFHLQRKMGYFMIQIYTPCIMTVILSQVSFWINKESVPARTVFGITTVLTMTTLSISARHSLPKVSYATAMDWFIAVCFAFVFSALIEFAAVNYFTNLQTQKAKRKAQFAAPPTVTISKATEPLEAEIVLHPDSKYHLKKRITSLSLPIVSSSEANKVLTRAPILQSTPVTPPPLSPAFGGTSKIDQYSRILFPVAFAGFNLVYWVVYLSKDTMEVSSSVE
Procedure, shortened: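 Competition binding on Ltk⁻ cells expressing human α6β3γ2, radioligand [³H]Ro 15-4513. Cells scraped into PBS, spun at 3000g, resuspended in 10 mM KH₂PO₄/100 mM KCl pH 7.4. Nonspecific binding with 10⁻⁵ M diazepam; 1 h to equilibrium at 4 °C; filtration, ice-cold buffer wash, scintillation counting.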

[5] = biological target: GABA-A receptor; alpha-3/beta-3/gamma-2 (Homo sapiens) (UniProt P18507+P28472+P34903); experiment: Inhibition of GABA-A benzodiazepine receptor alpha-3-beta-3-gamma-2 subunits at 1 uM
[6] = biological target: T4, GABA-A receptor; alpha-3/beta-3/gamma-2 (Homo sapiens, UniProt P18507+P28472+P34903); experiment: Binding affinity against alpha-3-beta-3-gamma-2 GABAA/BzR receptor subtype.
T4 sequence (P18507 whole entry): T1 sequence (P18507 whole entry)
T4 sequence (P28472 whole entry): T1 sequence (P28472 whole entry)
T4 sequence (P34903 whole entry): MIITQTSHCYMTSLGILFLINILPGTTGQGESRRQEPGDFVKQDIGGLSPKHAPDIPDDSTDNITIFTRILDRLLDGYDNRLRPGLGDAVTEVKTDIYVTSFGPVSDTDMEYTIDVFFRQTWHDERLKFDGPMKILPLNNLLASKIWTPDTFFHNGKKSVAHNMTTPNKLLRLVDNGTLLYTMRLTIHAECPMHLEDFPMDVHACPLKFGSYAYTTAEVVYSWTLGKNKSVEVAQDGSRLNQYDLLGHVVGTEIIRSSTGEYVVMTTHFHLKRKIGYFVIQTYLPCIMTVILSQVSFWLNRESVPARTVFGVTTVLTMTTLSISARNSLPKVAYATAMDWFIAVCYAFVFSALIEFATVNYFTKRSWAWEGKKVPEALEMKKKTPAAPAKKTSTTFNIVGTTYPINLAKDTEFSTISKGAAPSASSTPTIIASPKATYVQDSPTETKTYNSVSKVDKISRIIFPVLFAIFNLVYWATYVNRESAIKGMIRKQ

[7] = biological target: T3, GABA-A receptor; alpha-6/beta-3/gamma-2; experiment: Binding affinity against Gamma-aminobutyric acid A receptor alpha-6-beta-3-gamma-2
Procedure, shortened: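 Cells scraped into PBS, spun at 3000g, resuspended in 10 mM KH₂PO₄/100 mM KCl pH 7.4. Nonspecific binding with 10⁻⁵ M diazepam; 1 h to equilibrium at 4 °C; filtration, ice-cold buffer wash, scintillation counting.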

[8] = biological target: T5, GABA-A receptor; alpha-2/beta-3/gamma-2 (Homo sapiens, UniProt P18507+P28472+P47869); experiment: Binding affinity for alpha-2-beta-3-gamma-2 GABA-A benzodiazepine receptor subunits
T5 sequence (P18507 whole entry): T1 sequence (P18507 whole entry)
T5 sequence (P28472 whole entry): T1 sequence (P28472 whole entry)
T5 sequence (P47869 whole entry): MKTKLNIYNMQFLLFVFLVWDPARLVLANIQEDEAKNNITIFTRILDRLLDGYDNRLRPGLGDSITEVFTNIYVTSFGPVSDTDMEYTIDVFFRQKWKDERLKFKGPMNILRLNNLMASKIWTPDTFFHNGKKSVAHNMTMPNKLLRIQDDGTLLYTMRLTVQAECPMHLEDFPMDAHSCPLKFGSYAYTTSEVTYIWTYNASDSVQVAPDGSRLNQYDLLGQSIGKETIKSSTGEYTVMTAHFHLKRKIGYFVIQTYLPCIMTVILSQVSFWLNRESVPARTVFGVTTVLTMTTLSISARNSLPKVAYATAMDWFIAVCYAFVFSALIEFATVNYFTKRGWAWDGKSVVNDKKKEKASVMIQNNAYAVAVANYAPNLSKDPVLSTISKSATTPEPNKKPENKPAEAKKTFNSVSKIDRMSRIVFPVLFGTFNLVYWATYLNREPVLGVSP

[9] = biological target: T6, GABA-A receptor; alpha-1/beta-3/gamma-2 (Homo sapiens, UniProt P14867+P18507+P28472); experiment: Binding affinity against alpha-1-beta-3-gamma-2 GABAA/BzR receptor subtype.
T6 sequence (P14867 whole entry): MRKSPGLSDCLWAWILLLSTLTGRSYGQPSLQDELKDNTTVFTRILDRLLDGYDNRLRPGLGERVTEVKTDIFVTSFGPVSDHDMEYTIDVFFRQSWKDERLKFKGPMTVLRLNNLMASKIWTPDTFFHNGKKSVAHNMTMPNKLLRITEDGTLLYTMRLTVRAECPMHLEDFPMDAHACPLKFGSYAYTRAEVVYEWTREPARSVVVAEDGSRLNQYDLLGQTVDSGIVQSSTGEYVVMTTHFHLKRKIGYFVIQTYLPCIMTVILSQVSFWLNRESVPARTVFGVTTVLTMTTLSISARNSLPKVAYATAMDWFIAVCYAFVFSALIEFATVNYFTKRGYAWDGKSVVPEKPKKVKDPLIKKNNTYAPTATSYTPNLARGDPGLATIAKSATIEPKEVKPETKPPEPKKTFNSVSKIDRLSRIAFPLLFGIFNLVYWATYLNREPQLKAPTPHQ
T6 sequence (P18507 whole entry): T1 sequence (P18507 whole entry)
T6 sequence (P28472 whole entry): T1 sequence (P28472 whole entry)

[10] = biological target: T5, GABA-A receptor; alpha-2/beta-3/gamma-2; experiment: Binding affinity tested against alpha-2-beta-3-gamma-2 GABAA/BzR receptor subtype.
[11] = biological target: T2, GABA-A receptor; alpha-1/beta-3/gamma-2 (Homo sapiens); experiment: It is the ratio of Ki value for alpha-1-beta-3-gamma-2 to that of alpha-5-beta-3-gamma-2

Compound	inhibition [1] [%]	Ki [2] [nM]	inhibition [3] [%]	inhibition [4] [%]	inhibition [5] [%]	Ki [6] [nM]	Ki [7] [nM]	Ki [8] [nM]	Ki [9] [nM]	Ki [10] [nM]	Ratio [11]
C#Cc1ccc2c(c1)C(=O)N1CC[C@H]1c1c(-c3nc(-c4ccccc4)no3)ncn1-2	29	374	10	14	15	–	–	–	–	–	–
CCOC(=O)c1ncn2c1CN(C)C(=O)c1cc(Br)ccc1-2	–	–	–	–	–	13	22	27	–	–	–
C#Cc1ccc2c(c1)C(=O)N1CCC[C@H]1c1c(-c3nc(-c4ccccc4)no3)ncn1-2	26	455	33	4	19	–	–	–	–	–	–
CCOC(=O)c1ncn2c1CN(C)C(=O)c1cc(OCC)ccc1-2	–	1.07	–	–	–	16.9	51.5	–	11.2	36	12.4
CN1Cc2c(C(=O)OC(C)(C)C)ncn2-c2ccc(Br)cc2C1=O	–	0.47	–	–	–	9.2	9.4	–	11.4	10.7	24.3
C#Cc1ccc2c(c1)C(=O)N1CC[C@H]1c1c(-c3nc(C(C)C)no3)ncn1-2	–	8.5	–	–	–	122	267	–	156	88	18
C#Cc1ccc2c(c1)C(=O)N1CCC[C@H]1c1c(-c3nc(C(C)C)no3)ncn1-2	–	4.8	–	–	–	97	333	–	73	85	15
CN1Cc2c(C(=O)OC(C)(C)C)ncn2-c2ccc(C#C[Si](C)(C)C)cc2C1=O	–	2.61	–	–	–	255	58.6	–	197	143	75.5
C#Cc1ccc2c(c1)C(=O)N1CCC[C@H]1c1c(C(=O)OCC)ncn1-2	–	1.3	–	–	–	27	126	–	59	44	45
